Reference: PubChem BioAssay
Active and inactive are the calls of the source. Cut-off read from the data, not from the text of the source, unless noted: active = inhibition above about 30%; inactive = the rest.

Assays:
[1] = reducers of endogenous Her2 protein level, primary screen, SKBR3 breast tumor cells, AlphaScreen, ATP viability (AID 461;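 active = Her2 level under about 52% in both replicate screens, with viability over 70% of control, limit read from the data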;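 for Her2 level: lower value means less Her2 protein in the cells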;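 for viability: percent of carrier control wells set as 100% viability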); details: 18-24 h, measured here: SKBR3 viability, ATP luminescence, at 10 µM
[2] = molecular target: Receptor tyrosine-protein kinase erbB-2 (Homo sapiens) (UniProt P04626); assay: as above; details: 18-24 h, at 10 µM, stronger effect = lower value
[3] = SK-BR-3 cell growth inhibitors, pilot screen, 24 h, human (AID 572;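 active = viability at or below 10% of carrier control in both of two separate runs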;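 note: compound exposure lasted between 18 and 24 h rather than exactly 24 h; 100% = carrier-treated control wells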); details: SK-BR-3 viability, CellTiter-Glo luminescence, at 10 µM, stronger effect = lower value
[4] = HUVEC growth inhibition – cell-based, human, primary screen (AID 575;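 active = viability at or below 30% in both replicate assays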;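 note: 100% = median of untreated cell wells with 0.1% DMSO on each plate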); details: HUVEC proliferation, CellTiter-Glo luminescence, 72 h; at 10 µM; stronger effect = lower value
Outline: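 Test system: primary human umbilical vein endothelial cells; medium: endothelial basal medium with 2% FBS plus growth supplements; dosing: 10 µM compound only; times: 72 h treatment at 37 °C; signal: CTG luminescence; read-out: % viability relative to median vehicle-well signal on each plate; control set: vehicle and MePR control wells; plate: 384-well, collagen-coated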

[5] = growth inhibitors of H69AR lung tumor, primary screen, human, duplicate replicates (AID 580;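 active = viability at or under a set limit in both replicates, limit being median viability minus 3 SD, cut at about 48% in these data, passing the limit was not always enough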;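 note: 100% = mean luminescence of untreated wells and 0% = no signal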); details: H69AR lung tumor cells viability, ATP luminescence, 72 h; at 10 µM; stronger effect = lower value
[6] = reversal of MRP1-mediated doxorubicin resistance, pilot screen, H69AR cells, doxorubicin co-treatment (AID 601;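 active = viability loss from added drug above about 55%, and viability with drug at most 40%, in both replicates, limit read from the data, passing the limit was not always enough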); details: CellTiter-Glo, 72 h, at 10 µM; for differential viability (reversal): stronger effect = higher value
[7] = 384-well plate pilot, post-Golgi transport modulator project, inhibition of yeast transport mutant growth (AID 636; in the data active = inhibition above about 31%); details: absorbance 615 nm, about 18 h, stronger effect = higher value
[8] = growth suppression of yeast trafficking mutant, preliminary HTS, modulators of trafficking downstream of Golgi apparatus project, 1536-format plate, OD 615 nm (AID 637); details: yeast transport mutant growth, absorbance 615 nm, 18 h; stronger effect = higher value
[9] = H69AR cells + 2 uM doxorubicin, measured here: viability with 2 uM doxorubicin, stronger effect = lower value
[10] = H69AR cells, compound alone cytotoxicity

Chain of Receptor tyrosine-protein kinase erbB-2 (Homo sapiens) (P04626 whole entry, looked up): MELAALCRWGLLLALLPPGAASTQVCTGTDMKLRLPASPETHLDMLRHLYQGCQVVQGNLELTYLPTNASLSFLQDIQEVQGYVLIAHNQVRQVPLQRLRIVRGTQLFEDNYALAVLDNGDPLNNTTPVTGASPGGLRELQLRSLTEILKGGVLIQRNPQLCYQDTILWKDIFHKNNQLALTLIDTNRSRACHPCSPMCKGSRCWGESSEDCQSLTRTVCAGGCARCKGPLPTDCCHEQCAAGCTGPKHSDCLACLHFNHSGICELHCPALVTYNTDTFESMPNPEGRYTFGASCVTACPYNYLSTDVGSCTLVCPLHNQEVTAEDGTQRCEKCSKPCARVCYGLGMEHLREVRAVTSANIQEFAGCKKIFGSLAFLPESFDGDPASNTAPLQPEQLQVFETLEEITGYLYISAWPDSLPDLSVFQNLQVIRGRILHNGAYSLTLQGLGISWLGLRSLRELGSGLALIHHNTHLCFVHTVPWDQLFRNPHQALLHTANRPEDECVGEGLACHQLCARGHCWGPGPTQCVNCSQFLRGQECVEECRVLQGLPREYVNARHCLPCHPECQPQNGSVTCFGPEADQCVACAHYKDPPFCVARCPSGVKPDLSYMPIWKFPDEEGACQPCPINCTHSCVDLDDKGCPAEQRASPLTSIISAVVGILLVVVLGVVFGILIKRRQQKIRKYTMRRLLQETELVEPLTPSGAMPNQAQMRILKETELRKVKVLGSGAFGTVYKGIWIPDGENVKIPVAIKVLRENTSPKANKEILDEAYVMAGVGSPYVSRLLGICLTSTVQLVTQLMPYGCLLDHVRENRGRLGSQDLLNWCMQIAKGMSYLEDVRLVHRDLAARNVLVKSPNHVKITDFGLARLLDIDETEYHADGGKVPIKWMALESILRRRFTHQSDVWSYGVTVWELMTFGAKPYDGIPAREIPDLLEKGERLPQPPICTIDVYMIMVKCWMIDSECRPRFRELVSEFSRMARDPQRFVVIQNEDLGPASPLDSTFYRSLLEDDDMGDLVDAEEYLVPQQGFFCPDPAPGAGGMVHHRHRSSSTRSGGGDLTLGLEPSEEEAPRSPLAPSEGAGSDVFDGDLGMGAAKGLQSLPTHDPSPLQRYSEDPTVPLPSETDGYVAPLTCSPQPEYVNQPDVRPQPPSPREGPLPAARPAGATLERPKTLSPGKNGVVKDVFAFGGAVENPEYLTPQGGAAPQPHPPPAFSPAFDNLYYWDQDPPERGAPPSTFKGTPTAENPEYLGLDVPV

Row | SMILES | viability [1] | Her2 level [2] | viability [3] | viability [4] | viability [5] | differential viability (reversal) ([6]; H69AR cells + 2 uM doxorubicin) | viability [6, 9] | viability [6, 10] | inhibition [7] | inhibition [8]
1 | CC1=C(c2ccc(Cl)cc2)[N+](=O)C(C)(C)N1[O-] | 99.5% | 95.5% (inactive) | 99.5% (inactive) | 110% (inactive) | 89.6% (inactive) | -4.19% (inactive) | 93.8% | 89.6% | -4.52% (inactive) | -10.2% (inactive)
2 | COc1ccc(N(C(=O)c2ccco2)S(=O)(=O)c2cc(OC)ccc2OC)cc1 | 102% | 84.5% (inactive) | 102% (inactive) | 81% (inactive) | 72.2% (inactive) | -25.7% (inactive) | 97.9% | 72.2% | -1.84% (inactive) | 4.17% (inactive)
3 | c1cncc(-c2nnc(-c3ccco3)o2)c1 | 106% | 114% (inactive) | 106% (inactive) | 86.3% (inactive) | 105% (inactive) | 16% (inactive) | 89% | 105% | -4.93% (inactive) | -7.58% (inactive)
4 | CC1Oc2ccccc2N(CC(=O)N(Cc2ccccc2)Cc2ccccn2)C1=O (stereo not given) | 108% | 100% (inactive) | 108% (inactive) | 110% (inactive) | 88.6% (inactive) | -1.47% (inactive) | 90.1% | 88.6% | -5.54% (inactive) | -10% (inactive)
5 | c1c2c(cc3sc(N4CCCCC4)nc13)OCCO2 | 98% | 91.5% (inactive) | 98% (inactive) | 87% (inactive) | 75.4% (inactive) | 2.07% (inactive) | 73.3% | 75.4% | -4.93% (inactive) | 7.26% (inactive)
6 | O=C(O)c1cccc(NS(=O)(=O)c2ccc3nnn(O)c3c2)c1 | 123% | 87% (inactive) | 123% (inactive) | 94.9% (inactive) | 102% (inactive) | 3.63% (inactive) | 98% | 102% | -4.27% (inactive) | 5.71% (inactive)
7 | O=C(Nc1cccnc1N1CCOCC1)c1ccco1 | 110% | 86% (inactive) | 110% (inactive) | 115% (inactive) | 92% (inactive) | 7.89% (inactive) | 84.2% | 92% | -7.3% (inactive) | -4.67% (inactive)
8 | O=C(NCc1ccccn1)Nc1ccc2c(c1)OCO2 | 100% | 102% (inactive) | 100% (inactive) | 78.7% (inactive) | 92.4% (inactive) | 4.97% (inactive) | 87.4% | 92.4% | -2.37% (inactive) | -0.95% (inactive)
9 | CN1CCN(/C=N/c2sc3c(c2C#N)CCCCC3)CC1 | 97% | 96.5% (inactive) | 97% (inactive) | 75.9% (inactive) | 84.2% (inactive) | 6.14% (inactive) | 78.1% | 84.2% | 0.67% (inactive) | -9.52% (inactive)
10 | Cc1ccc(Cn2nnc3c(=O)[nH]c(C4CCN(C(=O)c5cccs5)CC4)nc32)cc1 | 90.5% | 84% (inactive) | 90.5% (inactive) | 73.4% (inactive) | 86% (inactive) | 2.21% (inactive) | 83.8% | 86% | -3.73% (inactive) | -1.94% (inactive)
11 | O=C1C(Cl)=C(N2CCOCC2)C(=O)N1CCc1ccccc1 | 104% | 84% (inactive) | 104% (inactive) | 89.3% (inactive) | 71.3% (inactive) | 0.02% (inactive) | 71.3% | 71.3% | -6.27% (inactive) | -1.11% (inactive)
12 | CCn1c(SCC(N)=O)nc2c1c(=O)n(C)c(=O)n2C | 107% | 95% (inactive) | 107% (inactive) | 90% (inactive) | 95.9% (inactive) | 4.83% (inactive) | 91.1% | 95.9% | -2.63% (inactive) | -1.27% (inactive)
13 | Oc1cc(NCc2cccnc2)ccc1-c1nc2ccccc2o1 | 86.5% | 94% (inactive) | 86.5% (inactive) | 97.2% (inactive) | 82.7% (inactive) | -7.37% (inactive) | 90.1% | 82.7% | 1.17% (inactive) | 10.8% (inactive)
14 | COCCN(CCOC)S(=O)(=O)c1ccc(C(=O)Nc2nnc(C3CC3)o2)cc1 | 75% | 86% (inactive) | 75% (inactive) | 80.5% (inactive) | 82.7% (inactive) | -1.53% (inactive) | 84.2% | 82.7% | -3.65% (inactive) | 1.48% (inactive)
15 | Cc1oc(-c2ccccc2F)nc1CS(=O)(=O)CC(=O)N1CCN(Cc2ccccc2)CC1 | 77.5% | 91.5% (inactive) | 77.5% (inactive) | 102% (inactive) | 90.2% (inactive) | -1.19% (inactive) | 91.4% | 90.2% | -3.07% (inactive) | -0.98% (inactive)
16 | Cc1ccnc(NC(=O)CCC(=O)N(CC(=O)NC2CCCCC2)c2cccc(C)c2C)c1 | 92.5% | 97.5% (inactive) | 92.5% (inactive) | 92.1% (inactive) | 86.7% (inactive) | -7.79% (inactive) | 94.5% | 86.7% | 0% (inactive) | 22.6% (inactive)
17 | CCC(=O)N1C(=O)CCN(C(C)=O)c2ccccc21 | 86.5% | 106% (inactive) | 86.5% (inactive) | 100% (inactive) | 103% (inactive) | -1.28% (inactive) | 104% | 103% | -4.67% (inactive) | 0.32% (inactive)
18 | Cc1cccc(NS(=O)(=O)c2cc(C(=O)OCC(=O)Nc3cc(C)on3)ccc2C)c1 | 93% | 86% (inactive) | 93% (inactive) | 77.7% (inactive) | 112% (inactive) | 10.1% (inactive) | 102% | 112% | -2.8% (inactive) | -2.26% (inactive)
19 | CCOc1ccc(Nc2nc(Cc3nnc(SCC(N)=O)o3)cs2)cc1 | 106% | 88% (inactive) | 106% (inactive) | 89.8% (inactive) | 93.6% (inactive) | 13.2% (inactive) | 80.4% | 93.6% | -6.1% (inactive) | -2.7% (inactive)
20 | O=C(CN1CCC(n2nnc3cc(F)ccc32)CC1)Nc1ccc2c(c1)CCC2 | 93% | 104% (inactive) | 93% (inactive) | 79.5% (inactive) | 86.3% (inactive) | -5.55% (inactive) | 91.8% | 86.3% | -4.59% (inactive) | -3.5% (inactive)
21 | Clc1ccccc1OCc1nn2c(-c3ccncc3)nnc2s1 | 114% | 75.5% (inactive) | 114% (inactive) | 78.6% (inactive) | 98.2% (inactive) | 5.55% (inactive) | 92.7% | 98.2% | -5.95% (inactive) | 2.67% (inactive)
22 | O=C(O)CCCc1nc(-c2ccccc2)no1 | 91.5% | 87.5% (inactive) | 91.5% (inactive) | 96% (inactive) | 97% (inactive) | -0.87% (inactive) | 97.8% | 97% | -4.53% (inactive) | 0.95% (inactive)
23 | c1ccc2c(c1)Cn1c-2nc2ccccc21 | 114% | 95% (inactive) | 114% (inactive) | 120% (inactive) | 78.4% (inactive) | -1.54% (inactive) | 79.9% | 78.4% | -6.35% (inactive) | 1% (inactive)
24 | CC(C(=O)N1CCc2ccccc21)N1CCc2ccccc2C1 (stereo not given) | 82% | 79% (inactive) | 82% (inactive) | 93.7% (inactive) | 91.6% (inactive) | -10.2% (inactive) | 102% | 91.6% | -0.53% (inactive) | -3.11% (inactive)
25 | CCn1c(=O)c(C(=O)NCc2ccc(OC)cc2)c(O)c2ccccc21 | 86.5% | 89.5% (inactive) | 86.5% (inactive) | 46.7% (inactive) | 73.2% (inactive) | -13.4% (inactive) | 86.7% | 73.2% | -3.46% (inactive) | -8.5% (inactive)
26 | CCOc1cc(NC(=O)c2ccco2)c(OCC)cc1NC(=O)CCC(=O)NCc1cccnc1 | 95.5% | 100% (inactive) | 95.5% (inactive) | 88.1% (inactive) | 86.1% (inactive) | -4.71% (inactive) | 90.8% | 86.1% | -1.43% (inactive) | -4.17% (inactive)
27 | COc1ccc(CCn2c(-c3ccco3)nc3nc4ccccc4nc32)cc1 | 108% | 110% (inactive) | 108% (inactive) | 62.8% (inactive) | 25.6% (active) | -29.9% (inactive) | 55.4% | 25.6% | -1.62% (inactive) | 1.31% (inactive)
28 | O=c1[nH]c2cccnc2n1Cc1ccco1 | 90% | 88% (inactive) | 90% (inactive) | 107% (inactive) | 97.5% (inactive) | 13.8% (inactive) | 83.8% | 97.5% | -4.32% (inactive) | 0.83% (inactive)
29 | COC(=O)c1ccccc1S(=O)(=O)N(CCCO)Cc1cc2c(C)ccc(C)c2[nH]c1=O | 84.5% | 106% (inactive) | 84.5% (inactive) | 75.3% (inactive) | 79.3% (inactive) | -2.33% (inactive) | 81.6% | 79.3% | -4.73% (inactive) | -5.25% (inactive)
